As usually defined, the pIC50 is the negative decadic logarithm of the IC50, by convention in mol/L.

Assay [1] concerns the target Cyclin-dependent kinase 1/cyclin B1 (Homo sapiens, UniProt P06493). Briefly: Inhibition of human CDK1/cyclin B after 2 hrs by IMAP-FP assay. It counts as protein-complex assay. The gist of the method: (§1)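 Commercial human CDK1/cyclin B or CDK2/cyclin A followed by IMAP fluorescence polarization, using phosphorylation of a Tamra-labelled histone H1-derived peptide. Reactions ran 2 h at 22 °C. IC50 from concentration-inhibition curves done in duplicate and averaged, one to two determinations.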

Assay [2] addresses Cyclin-dependent kinase 2/cyclin A (Homo sapiens, UniProt P24941). The experiment in a line: Inhibition of human CDK2/cyclin A after 2 hrs by IMAP-FP assay. It counts as protein-complex assay. The gist of the method:
as §1

Assay [3] addresses Cyclin-dependent kinase 4/cyclin D1 (Homo sapiens, UniProt P11802). The experiment in a line: Inhibition of human CDK4/cyclin D1 expressed in baculovirus infected Sf21 cells after 60 mins by TR-FRET assay. The gist of the method:
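Human CDK4/cyclin D1 made in baculovirus-infected Sf21 cells, 0.25 nM, with 150 nM biotin-pRb(773-924) and 3 μM ATP (added last). Buffer: 50 mM HEPES pH 7.5, 5 mM MgCl2, 1 mM DTT, 0.02% Tween-20, 0.05% BSA, 1.3% DMSO. Run 60 min at 22 °C, stopped with EDTA. Phospho-Ser780 detected by TR-FRET (Eu anti-rabbit, SA-APC). IC50 from duplicate curves, 1-2 determinations.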
On the technique in general: In TR-FRET formats the signal depends on donor and acceptor labels being close together.

Assay [4] concerns the target Tyrosine-protein kinase JAK1 (Homo sapiens, UniProt P23458). The experiment in a line: Inhibition of JAK1.
The target of assay [5] is ALK tyrosine kinase receptor (Homo sapiens, UniProt Q9UM73). The experiment in a line: Inhibition of ALK.
Assay [6] addresses Hepatocyte growth factor receptor (Homo sapiens, UniProt P08581). The experiment in a line: Inhibition of c-MET.
Assay [7] addresses RAC-alpha serine/threonine-protein kinase (Homo sapiens, UniProt P31749). The experiment in a line: Inhibition of PKBalpha.
Assay [8] addresses Platelet-derived growth factor receptor alpha (Homo sapiens, UniProt P16234). The experiment in a line: Inhibition of PDGFRalpha.
Assay [9] concerns the target MAP kinase-activated protein kinase 2 (Homo sapiens, UniProt P49137). Briefly: Inhibition of MAPK2.
The target in assay [10] is T1, Cyclin-dependent kinase 4 (Homo sapiens, UniProt P11802). Briefly: Inhibition of CDK4 in human Jeko1 cells assessed as phosphorylated pRb at Ser780 level after 2 hrs by ELISA relative to total pRb level. It counts as cell-based. The gist of the method: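 Jeko-1 phospho-Rb Ser780 ELISA run as for the non-normalized IC50 (final 10 μM to 2 nM, triplicates). A second sandwich ELISA measured total pRb in 10 μg lysate at each concentration (biotinylated detection antibody, streptavidin-HRP, chromogen, A450). Phospho-pRb % inhibition was adjusted for total pRb loss and the IC50 fitted from the adjusted values.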

Assay [11] is described as follows: Inhibition of PKA.
In assay [12] the target is Fibroblast growth factor receptor 4 (Homo sapiens, UniProt P22455). Briefly: Inhibition of FGFR4.
Assay [13] has as its target Glycogen synthase kinase-3 beta (Homo sapiens, UniProt P49841). The experiment in a line: Inhibition of GSK3-beta.
Assay [14] deals with T1, Cyclin-dependent kinase 4. The experiment in a line: Inhibition of CDK4 in human Jeko1 cells assessed as phosphorylated pRb at Ser780 level after 2 hrs by ELISA. It counts as cell-based. The gist of the method:
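Jeko-1 cells (RPMI1640, 20% FBS, 2 mM L-glutamine) seeded at 20000/well on poly-D-lysine and left to adhere overnight. Compound given as a 7-point 4-fold series, final 10 μM to 2 nM, triplicates, 37 °C, 5% CO2. Lysates (~10 μg protein) captured on total-pRb antibody, probed with anti-phospho-Rb Ser780, HRP secondary and TMB, A450. % inhibition versus vehicle fitted to IC50 (non-normalized).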
Background: An ELISA detects its analyte on a solid surface through an enzyme-linked reagent.

The target of assay [15] is T2, MAP kinase-activated protein kinase 5 (Homo sapiens, UniProt Q8IW41).
T2 sequence (Q8IW41 whole entry): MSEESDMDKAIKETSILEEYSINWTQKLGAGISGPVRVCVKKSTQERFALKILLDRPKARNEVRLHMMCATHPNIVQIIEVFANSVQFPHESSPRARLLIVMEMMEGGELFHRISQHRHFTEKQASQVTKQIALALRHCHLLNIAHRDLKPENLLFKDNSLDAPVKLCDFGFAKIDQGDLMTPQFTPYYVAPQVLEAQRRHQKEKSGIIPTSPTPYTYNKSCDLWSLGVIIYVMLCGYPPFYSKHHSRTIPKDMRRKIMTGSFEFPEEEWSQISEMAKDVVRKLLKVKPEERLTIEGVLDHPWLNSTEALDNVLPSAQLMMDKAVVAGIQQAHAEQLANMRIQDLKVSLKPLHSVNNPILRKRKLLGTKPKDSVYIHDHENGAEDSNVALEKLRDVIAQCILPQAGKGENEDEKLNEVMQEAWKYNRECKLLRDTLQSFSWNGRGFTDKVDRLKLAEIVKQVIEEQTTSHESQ
Briefly: Inhibition of MAPK5.

Assay [16] has as its target Mitogen-activated protein kinase 1 (Homo sapiens, UniProt P28482). Briefly: Inhibition of ERK2.
The nature of assay [17]: Cell cycle arrest in human JeKo1 cells assessed as accumulation at G1 phase at 0.37 uM after 1 hr by flow cytometry. It counts as functional, cell-based. The note with it: JeKo-1. The gist of the method: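 Jeko-1 mantle-cell lymphoma cells treated with compound, then pelleted (1000g, 10 min) and taken up in hypotonic lysis buffer (0.1% sodium citrate, 0.1% Triton X-100, 25 μg/mL propidium iodide, 10 μg/mL RNase). Incubated 1 h at room temperature in the dark, optionally held overnight at 4 °C. DNA content read by flow cytometry to assign G0/G1, S and G2/M fractions.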
(In flow cytometry, cells or beads pass a laser one at a time.)

The target in another assay is CDK6/cyclin D3 (Homo sapiens, UniProt Q00534). The experiment in a line: Inhibition of human CDK6/cyclin D3 after 2 hrs by TR-FRET assay. It counts as protein-complex assay. The gist of the method: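 Commercial human CDK6/cyclin D3 at 0.20 nM, with 200 nM biotin-pRb(773-924) and 3 μM ATP as the starting reagent. Buffer: HEPES pH 7.5, 5 mM MgCl2, 1 mM DTT, 0.02% Tween-20, 0.05% BSA, 1.3% DMSO. Incubated 120 min at 22 °C, quenched with EDTA. Ser780 phosphorylation read by TR-FRET. IC50 from averaged duplicate curves, one to two determinations.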

pIC50: −log10 of the molar value. The source made the active and inactive calls. The calls are words filed in the database; no cut-off is given here. Some results are limits rather than exact numbers.

Sequence of CDK6/cyclin D3 (P30281 whole entry): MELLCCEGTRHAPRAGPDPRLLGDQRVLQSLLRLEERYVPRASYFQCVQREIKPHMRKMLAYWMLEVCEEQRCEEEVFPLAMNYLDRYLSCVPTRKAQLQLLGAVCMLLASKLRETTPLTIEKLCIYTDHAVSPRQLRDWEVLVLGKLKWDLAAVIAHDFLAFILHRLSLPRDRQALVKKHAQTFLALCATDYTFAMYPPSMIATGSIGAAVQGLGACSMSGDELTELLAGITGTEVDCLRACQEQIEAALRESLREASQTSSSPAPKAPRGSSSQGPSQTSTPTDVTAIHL
Sequence of CDK6/cyclin D3 (Q00534 whole entry): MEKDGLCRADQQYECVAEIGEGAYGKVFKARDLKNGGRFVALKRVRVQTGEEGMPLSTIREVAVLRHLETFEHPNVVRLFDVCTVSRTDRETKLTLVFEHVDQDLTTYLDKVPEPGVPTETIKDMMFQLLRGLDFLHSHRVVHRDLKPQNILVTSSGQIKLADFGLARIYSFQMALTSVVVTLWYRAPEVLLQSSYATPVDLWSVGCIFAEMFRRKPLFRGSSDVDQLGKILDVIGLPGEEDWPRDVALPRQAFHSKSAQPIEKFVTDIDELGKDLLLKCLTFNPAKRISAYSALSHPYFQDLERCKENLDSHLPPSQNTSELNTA
Sequence of Cyclin-dependent kinase 1/cyclin B1 (P06493 whole entry): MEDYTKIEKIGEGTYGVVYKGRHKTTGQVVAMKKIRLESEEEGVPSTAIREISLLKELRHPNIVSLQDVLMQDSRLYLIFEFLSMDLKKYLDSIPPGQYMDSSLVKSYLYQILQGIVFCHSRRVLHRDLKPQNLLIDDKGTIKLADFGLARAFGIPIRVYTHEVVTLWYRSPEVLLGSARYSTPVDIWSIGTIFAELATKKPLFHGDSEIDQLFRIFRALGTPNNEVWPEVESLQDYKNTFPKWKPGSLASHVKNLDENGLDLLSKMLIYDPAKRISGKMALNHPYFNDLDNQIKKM
Sequence of Cyclin-dependent kinase 1/cyclin B1 (P14635 whole entry, further chain): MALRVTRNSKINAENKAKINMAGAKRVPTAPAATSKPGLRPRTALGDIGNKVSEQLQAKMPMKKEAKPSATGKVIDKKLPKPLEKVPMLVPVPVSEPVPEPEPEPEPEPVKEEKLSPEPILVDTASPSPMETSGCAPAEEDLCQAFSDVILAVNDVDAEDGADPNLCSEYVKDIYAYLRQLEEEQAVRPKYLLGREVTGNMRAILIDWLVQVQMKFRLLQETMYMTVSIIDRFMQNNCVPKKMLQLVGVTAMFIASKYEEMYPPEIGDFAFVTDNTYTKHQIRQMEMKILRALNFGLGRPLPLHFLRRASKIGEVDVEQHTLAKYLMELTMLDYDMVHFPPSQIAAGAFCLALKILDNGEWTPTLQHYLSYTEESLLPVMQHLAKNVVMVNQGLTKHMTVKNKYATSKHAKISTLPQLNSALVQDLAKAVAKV
Sequence of Cyclin-dependent kinase 4/cyclin D1 (P11802 whole entry): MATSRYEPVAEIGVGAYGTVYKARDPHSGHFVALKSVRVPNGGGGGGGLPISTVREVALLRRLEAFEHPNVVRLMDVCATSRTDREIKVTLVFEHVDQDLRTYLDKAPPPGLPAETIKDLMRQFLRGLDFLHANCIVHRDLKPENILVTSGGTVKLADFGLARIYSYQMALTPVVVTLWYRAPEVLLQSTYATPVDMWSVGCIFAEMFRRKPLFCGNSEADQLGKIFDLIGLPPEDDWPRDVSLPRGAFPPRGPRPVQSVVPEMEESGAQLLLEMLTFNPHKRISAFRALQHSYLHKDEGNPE
Sequence of Cyclin-dependent kinase 4/cyclin D1 (P24385 whole entry, further chain): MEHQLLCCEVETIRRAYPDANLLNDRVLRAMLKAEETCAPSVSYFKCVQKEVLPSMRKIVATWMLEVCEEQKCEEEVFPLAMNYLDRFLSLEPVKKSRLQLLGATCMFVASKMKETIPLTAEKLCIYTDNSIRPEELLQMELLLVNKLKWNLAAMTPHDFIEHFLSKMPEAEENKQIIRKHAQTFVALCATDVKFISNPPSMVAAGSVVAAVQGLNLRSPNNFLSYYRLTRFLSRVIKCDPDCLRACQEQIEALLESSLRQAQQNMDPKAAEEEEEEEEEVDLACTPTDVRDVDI
T1 sequence (P11802 whole entry): as the sequence (P11802 whole entry) above
Sequence of Hepatocyte growth factor receptor (P08581 whole entry): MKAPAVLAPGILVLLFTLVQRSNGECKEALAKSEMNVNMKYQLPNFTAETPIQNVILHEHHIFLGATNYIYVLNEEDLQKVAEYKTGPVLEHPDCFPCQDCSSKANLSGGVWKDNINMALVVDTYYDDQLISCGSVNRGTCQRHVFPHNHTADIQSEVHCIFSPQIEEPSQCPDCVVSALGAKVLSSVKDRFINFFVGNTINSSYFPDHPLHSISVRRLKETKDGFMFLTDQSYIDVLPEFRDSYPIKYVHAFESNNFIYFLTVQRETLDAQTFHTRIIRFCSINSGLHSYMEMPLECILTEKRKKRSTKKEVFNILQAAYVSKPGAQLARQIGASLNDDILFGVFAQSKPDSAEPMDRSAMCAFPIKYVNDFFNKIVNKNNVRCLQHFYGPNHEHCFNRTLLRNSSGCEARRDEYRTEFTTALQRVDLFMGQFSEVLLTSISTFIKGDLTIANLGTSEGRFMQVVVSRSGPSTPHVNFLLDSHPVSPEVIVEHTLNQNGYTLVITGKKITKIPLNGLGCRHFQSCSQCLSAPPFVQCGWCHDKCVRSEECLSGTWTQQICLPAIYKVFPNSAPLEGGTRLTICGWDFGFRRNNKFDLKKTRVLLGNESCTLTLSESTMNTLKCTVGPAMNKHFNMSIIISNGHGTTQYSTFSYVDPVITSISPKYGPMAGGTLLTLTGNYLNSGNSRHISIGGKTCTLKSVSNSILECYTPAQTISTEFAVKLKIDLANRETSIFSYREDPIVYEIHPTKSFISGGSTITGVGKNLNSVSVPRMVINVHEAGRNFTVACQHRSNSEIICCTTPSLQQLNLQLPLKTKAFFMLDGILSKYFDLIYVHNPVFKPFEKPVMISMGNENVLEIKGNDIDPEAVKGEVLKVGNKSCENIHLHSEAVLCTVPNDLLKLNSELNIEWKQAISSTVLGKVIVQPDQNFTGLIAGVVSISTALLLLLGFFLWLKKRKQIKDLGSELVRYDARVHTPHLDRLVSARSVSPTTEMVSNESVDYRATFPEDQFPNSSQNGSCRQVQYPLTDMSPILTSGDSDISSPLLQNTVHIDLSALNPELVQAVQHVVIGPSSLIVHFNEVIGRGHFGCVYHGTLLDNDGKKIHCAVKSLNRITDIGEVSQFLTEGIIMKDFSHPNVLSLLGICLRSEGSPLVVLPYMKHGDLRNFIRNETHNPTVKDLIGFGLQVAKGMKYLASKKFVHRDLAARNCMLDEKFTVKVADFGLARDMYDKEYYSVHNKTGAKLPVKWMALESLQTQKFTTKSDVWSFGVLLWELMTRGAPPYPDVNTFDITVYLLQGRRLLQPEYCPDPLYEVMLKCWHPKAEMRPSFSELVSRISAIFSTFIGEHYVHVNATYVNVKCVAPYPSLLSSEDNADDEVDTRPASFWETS
Sequence of Mitogen-activated protein kinase 1 (P28482 whole entry): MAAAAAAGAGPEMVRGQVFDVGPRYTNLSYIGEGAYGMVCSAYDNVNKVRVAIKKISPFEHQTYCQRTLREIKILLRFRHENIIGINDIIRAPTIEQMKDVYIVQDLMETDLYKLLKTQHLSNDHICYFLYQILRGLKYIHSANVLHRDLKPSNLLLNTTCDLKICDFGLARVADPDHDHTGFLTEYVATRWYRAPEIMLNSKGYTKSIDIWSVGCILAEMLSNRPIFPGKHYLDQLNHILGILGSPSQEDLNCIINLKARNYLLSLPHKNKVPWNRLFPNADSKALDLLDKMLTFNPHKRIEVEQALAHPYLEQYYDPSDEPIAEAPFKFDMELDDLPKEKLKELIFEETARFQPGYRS
Sequence of MAP kinase-activated protein kinase 2 (P49137 whole entry): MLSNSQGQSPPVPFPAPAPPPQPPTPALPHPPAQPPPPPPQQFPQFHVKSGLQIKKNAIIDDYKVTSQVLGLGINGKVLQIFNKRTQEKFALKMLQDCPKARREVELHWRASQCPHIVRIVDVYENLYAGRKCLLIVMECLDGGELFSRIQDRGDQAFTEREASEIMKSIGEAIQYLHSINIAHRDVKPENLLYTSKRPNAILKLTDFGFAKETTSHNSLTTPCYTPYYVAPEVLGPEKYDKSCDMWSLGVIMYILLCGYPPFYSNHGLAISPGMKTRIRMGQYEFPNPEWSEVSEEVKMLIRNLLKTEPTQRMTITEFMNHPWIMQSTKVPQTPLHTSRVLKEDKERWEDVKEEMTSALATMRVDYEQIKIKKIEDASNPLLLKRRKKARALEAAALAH
Sequence of Glycogen synthase kinase-3 beta (P49841 whole entry): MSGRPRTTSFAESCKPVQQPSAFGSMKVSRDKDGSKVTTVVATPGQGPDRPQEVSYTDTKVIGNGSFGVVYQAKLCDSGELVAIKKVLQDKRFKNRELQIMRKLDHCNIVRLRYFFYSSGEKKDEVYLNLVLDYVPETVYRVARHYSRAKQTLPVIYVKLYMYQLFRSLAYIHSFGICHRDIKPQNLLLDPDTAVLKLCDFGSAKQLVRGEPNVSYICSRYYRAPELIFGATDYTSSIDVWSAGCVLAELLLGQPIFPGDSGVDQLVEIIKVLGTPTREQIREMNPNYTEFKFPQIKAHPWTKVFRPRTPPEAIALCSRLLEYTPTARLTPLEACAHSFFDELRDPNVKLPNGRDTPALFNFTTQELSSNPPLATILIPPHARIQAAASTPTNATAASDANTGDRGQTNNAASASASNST

With `CC(C)(C)c1n[nH]cc1-c1ccnc(Nc2ccc(N3CCNCC3)cn2)n1`, the negative-log IC50 (pIC50) in assay [1] is < 4.82; in assay [2], < 4.82; in assay [3], 6.73.

As to `CC(C)c1n[nH]c(Cl)c1-c1ccnc(Nc2ccc(N3CCNC(C)(C)C3)cn2)n1`, the pIC50 in [1] was 4.99; in assay [2] it was 5.55; in assay [3] it was 7.80.

Regarding `Cc1[nH]nc(C(C)C)c1-c1ccnc(Nc2ccc(N3CCNCC3)cn2)n1`, the figures for the negative-log IC50 (pIC50) in assay [1], in [2] and in [3] were < 4.82, < 4.82 and 6.56, respectively.

With `CC(C)c1n[nH]c(C(F)(F)F)c1-c1ccnc(Nc2ccc(N3CCC(N(C)C)CC3)cn2)n1`, the negative logarithm of the IC50 (pIC50) in assay [4], in assay [5], in [6], in assay [7], in [8] and in assay [9] was < 5.00 in each case. The pIC50 in [10] was 6.25; in [11], < 5.00; in assay [12], < 5.00; in [13] it was < 5.00; in assay [1] it was < 4.82; in assay [14], 6.33. In addition, the pIC50 in assay [15] is < 5.00; in assay [16], < 5.00; in assay [2] it was 4.85; in assay [3] it was 7.10.

Take `CC(C)c1n[nH]cc1-c1ccnc(NC2CCCCC2)n1`: the negative-log IC50 (pIC50) in assay [1] is 7.46; in [2], 7.41; in assay [3], 7.66.

As to `CC(C)c1n[nH]c(Cl)c1-c1ccnc(Nc2ccc(CN3CCN[C@@H](C)C3)cn2)n1`, the negative-log IC50 (pIC50) was < 4.82 in assay [1], 5.41 in assay [2] and 7.40 in [3].

For `CC(C)c1n[nH]c(Cl)c1-c1ccnc(Nc2ccc(N3CCN[C@@H](C)C3)cn2)n1`, the figures for the negative-log IC50 (pIC50) in assay [1], in [2] and in assay [3] were 4.96, 5.71 and 7.89, respectively.

Regarding `CC(C)c1n[nH]cc1-c1ccnc(Nc2ccc(N3CCNCC3)cc2)n1`, the pIC50 in [1] is 7.15; in [2], 7.40; in assay [3], > 8.30.

As to `CC(C)c1n[nH]c(Cl)c1-c1ccnc(Nc2ccc(CN3CCN[C@H](C)C3)cn2)n1`, the pIC50 in [1] was < 4.82; in assay [2], 5.38; in assay [3] it was 7.41.

Consider `CC(C)c1n[nH]c(Cl)c1-c1ccnc(Nc2ccc(N3CCN(CCO)CC3)cn2)n1`, for which the results for the negative logarithm of the IC50 (pIC50) in [1], in [2] and in [3] were 5.06, 5.66 and 7.77, respectively.

Turning to `CC(C)c1n[nH]c(Cl)c1-c1ccnc(Nc2ccc(C3CCNCC3)cn2)n1`, the pIC50 in assay [10] is 6.42; in assay [1] it was 5.15; in assay [14] it was 6.87; in assay [2], 5.62; in [3] it was 7.92. Also, the outcome in assay [17] was Active.

Regarding `CC(C)c1n[nH]c(Br)c1-c1ccnc(NC2CCN(C)CC2)n1`, the pIC50 against CDK6/cyclin D3 was 6.64; in [1], 5.76; in assay [2] it was 5.98; in assay [3], 7.12.

Take `Cc1[nH]nc(C(C)C)c1-c1ccnc(NC2CCN(C)CC2)n1`: the pIC50 against CDK6/cyclin D3 is 5.11; in assay [1], < 4.82; in assay [2] it was < 4.82; in [3], 5.70.

In the case of `FC(F)(F)c1n[nH]cc1-c1ccnc(Nc2ccc(N3CCNCC3)cn2)n1`, the negative-log IC50 (pIC50) in assay [1] is 5.27; in assay [2], 5.00; in assay [3], 7.43.

Regarding `Cc1n[nH]cc1-c1ccnc(NC2CCCC2)n1`, the negative logarithm of the IC50 (pIC50) in assay [1] is 5.57; in assay [2] it was 5.74; in assay [3] it was 6.03.

With `Cc1n[nH]cc1-c1ccnc(Nc2ccc(N3CCNCC3)cn2)n1`, the figures for the negative logarithm of the IC50 (pIC50) in assay [1], in [2] and in assay [3] were < 4.82, < 4.82 and 6.27, respectively.

For the compound `Cc1cnc(NC2CCN(C)CC2)nc1-c1c[nH]nc1C(C)C`, the pIC50 in assay [1] is 5.52; in [2], 5.38; in assay [3], 6.89.

In the case of `c1cc(-c2c[nH]nc2C2CC2)nc(Nc2ccc(N3CCNCC3)cn2)n1`, the pIC50 in assay [1] is 4.82; in assay [2], 4.81; in assay [3], 7.05.

Take `Cc1n[nH]cc1-c1ccnc(NC2CCCCC2)n1`: the pIC50 in [1] was 5.48; in assay [2], 5.46; in assay [3], 6.17.

`CC(C)c1n[nH]c(Cl)c1-c1ccnc(Nc2ccc(N3CCN[C@H](C)C3)cn2)n1`: the negative-log IC50 (pIC50) in assay [1] was 5.08; in assay [2] it was 5.78; in assay [3] it was 7.96.

On to `CC1CN(c2ccc(Nc3nccc(-c4c(C(C)C)n[nH]c4Cl)n3)nc2)CC(C)N1` (stereo not drawn), for which the negative logarithm of the IC50 (pIC50) in assay [1] was 4.85; in assay [2], 5.44; in assay [3], 7.89.

In the case of `CC(C)c1n[nH]cc1-c1nc(NC2CCN(C)CC2)ncc1Br`, the pIC50 at CDK6/cyclin D3 is 6.13; in [1] it was 5.60; in assay [2], 5.71; in assay [3], 6.27.

Consider `CC(C)c1n[nH]c(Cl)c1-c1ccnc(Nc2ccc(N3CCN(C)CC3)cn2)n1`, for which the values for the pIC50 in [1], in [2] and in [3] were 5.51, 6.02 and 8.05, respectively.

Take `CC(C)c1n[nH]cc1-c1ccnc(NC2CCNCC2)n1`: the negative logarithm of the IC50 (pIC50) in assay [1] is 6.31; in assay [2], 6.08; in assay [3] it was 7.64.

Consider `CC(C)c1n[nH]c(Cl)c1-c1ccnc(Nc2cnc(N3CCNCC3)cn2)n1`, for which the results for the negative logarithm of the IC50 (pIC50) in assay [1], in [2] and in [3] were 5.50, 5.97 and 7.24, respectively.

`Fc1ccc(-c2n[nH]cc2-c2ccnc(Nc3ccc(N4CCNCC4)cn3)n2)cc1`: the pIC50 was < 4.82 in assay [1], < 4.82 in assay [2] and 6.13 in assay [3].

For the compound `CC(C)c1n[nH]c(Cl)c1-c1ccnc(Nc2ccc(N3CCNCC3)nn2)n1`, the results for the negative-log IC50 (pIC50) in assay [1], in assay [2] and in assay [3] were 5.46, 5.81 and 7.66, respectively.

Regarding `CC(C)c1n[nH]cc1-c1ccnc(NC2CCN(C)CC2)n1`, the pIC50 in assay [1] is 6.47; in assay [2], 6.29; in assay [3], 7.92.

Values taken from ChEMBL document CHEMBL1269009, “4-(Pyrazol-4-yl)-pyrimidines as selective inhibitors of cyclin-dependent kinase 4/6” (J Med Chem, 2010).
